Data from ChEMBL document CHEMBL1147141, “Potent nonpeptide antagonists of the bradykinin B1 receptor: structure-activity relationship studies with novel diaminochroman carboxamides” (J Med Chem, 2007).

Columns and labels:
B1 bradykinin receptor [1] = target: T1, B1 bradykinin receptor (Homo sapiens, UniProt P46663); assay: Displacement of [3H]DAK from human bradykinin B1 receptor expressed in CHOD cells; assay type: cell-based
T1 sequence (P46663 whole entry): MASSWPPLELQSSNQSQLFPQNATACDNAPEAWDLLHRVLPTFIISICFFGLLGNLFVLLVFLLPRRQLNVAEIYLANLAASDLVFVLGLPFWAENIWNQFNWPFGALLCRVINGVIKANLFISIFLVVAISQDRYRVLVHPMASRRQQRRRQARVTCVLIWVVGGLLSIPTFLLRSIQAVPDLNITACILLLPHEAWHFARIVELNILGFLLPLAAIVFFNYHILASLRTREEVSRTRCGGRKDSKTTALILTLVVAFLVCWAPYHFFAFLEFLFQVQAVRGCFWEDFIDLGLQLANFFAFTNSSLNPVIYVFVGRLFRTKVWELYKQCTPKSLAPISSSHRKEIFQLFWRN

B1 bradykinin receptor [2] = target: T1, B1 bradykinin receptor; assay: Antagonist activity at human bradykinin B1 receptor expressed in CHOD cells assessed as effect on DAK-induced calcium flux; assay type: functional, cell-based
B1 bradykinin receptor [3] = target: T2, B1 bradykinin receptor (Oryctolagus cuniculus, UniProt P48748); assay: Antagonist activity at rabbit bradykinin B1 receptor; assay type: functional
T2 sequence (P48748 whole entry): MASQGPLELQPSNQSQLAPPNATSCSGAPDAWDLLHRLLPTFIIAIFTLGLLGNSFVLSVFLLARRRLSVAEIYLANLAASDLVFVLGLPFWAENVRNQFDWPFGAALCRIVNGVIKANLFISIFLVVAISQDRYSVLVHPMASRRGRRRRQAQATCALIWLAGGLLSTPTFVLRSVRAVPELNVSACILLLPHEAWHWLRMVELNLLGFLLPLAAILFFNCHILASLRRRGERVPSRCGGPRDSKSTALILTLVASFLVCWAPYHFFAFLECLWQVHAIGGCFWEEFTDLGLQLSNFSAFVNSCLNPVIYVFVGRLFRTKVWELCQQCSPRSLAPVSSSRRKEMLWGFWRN

[4] = Oral bioavailability in Sprague-Dawley rat at 10 mg/kg, po; assay type: ADME, organism-based; settings: in vivo
Procedure, shortened: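 Male Sprague-Dawley rats (225-280 g), cannulated and fasted overnight, were dosed by oral gavage at 10 mg/kg in 1% Tween 80, 2% HPMC, prepared 24-48 h before dosing, n = 3. Jugular blood was sampled over 6 or 8 h. Plasma was analysed by LC-MS/MS and parameters derived noncompartmentally.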

[5] = Volume of distribution at steady state in Sprague-Dawley rat at 1 mg/kg, iv; assay type: ADME, organism-based; set-up: dose 1 mg/kg, route intravenous; settings: in vivo, read-out: Vss
Procedure, shortened: (§1)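 Male Sprague-Dawley rats (225-280 g) with femoral and jugular vein cannulae were fasted overnight. They received an i.v. bolus of 1 mg/kg in 100% DMSO, prepared on the dosing day, n = 3. Blood was drawn via jugular cannula over 6 or 8 h into heparin. Plasma was acetonitrile-precipitated and measured by LC-MS/MS (positive MRM). Parameters were noncompartmental and reported with SEM.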

[6] = Clearance in Sprague-Dawley rat at 1 mg/kg, iv; assay type: ADME, organism-based; set-up: dose 1 mg/kg, route intravenous; settings: in vivo; procedure, shortened: as §1
[7] = Half life in Sprague-Dawley rat at 1 mg/kg, iv; assay type: ADME, organism-based; set-up: dose 1 mg/kg, route intravenous; settings: in vivo; procedure, shortened: as §1
B1 bradykinin receptor [8] = target: T3, B1 bradykinin receptor (Rattus norvegicus, UniProt P97583); assay: Antagonist activity at rat bradykinin B1 receptor; assay type: functional
T3 sequence (P97583 whole entry): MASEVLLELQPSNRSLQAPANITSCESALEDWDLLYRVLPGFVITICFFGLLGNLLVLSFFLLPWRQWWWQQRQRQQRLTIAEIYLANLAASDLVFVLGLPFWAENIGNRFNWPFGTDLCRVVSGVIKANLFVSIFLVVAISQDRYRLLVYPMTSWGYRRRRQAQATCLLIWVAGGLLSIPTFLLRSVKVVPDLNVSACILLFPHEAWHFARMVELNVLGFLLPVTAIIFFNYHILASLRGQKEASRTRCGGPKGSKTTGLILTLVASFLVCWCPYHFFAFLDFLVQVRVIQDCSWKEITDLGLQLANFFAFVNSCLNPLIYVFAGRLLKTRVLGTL

[9] = Metabolic stability in rat liver microsomes; assay type: ADME, Microsome; settings: read-out: Stability
[10] = Metabolic stability in human liver microsomes; assay type: ADME, Microsome; settings: read-out: Stability

Ki (B1 bradykinin receptor [1])	IC50 (B1 bradykinin receptor [2])	Structure (SMILES)	further results
20.6 nM (antagonist)	127 nM (antagonist)	CC(C)(C)NCc1ccc2c(c1)OCC[C@H]2NC(=O)C[C@@H](NS(=O)(=O)c1cc(Cl)c(F)cc1F)c1ccccc1	
17.9 nM (antagonist)	78.4 nM (antagonist)	CC(C)(C)NCc1ccc2c(c1)OCC[C@H]2NC(=O)C[C@@H](NS(=O)(=O)c1cccc(C(F)(F)F)c1)c1ccccc1	
120 nM (antagonist)	566 nM (antagonist)	CC(C)(C)NCc1ccc2c(c1)OCC[C@H]2NC(=O)C[C@@H](NS(=O)(=O)c1cccc(C(F)(F)F)c1)c1ccc(C#N)cc1	
5 nM (antagonist)	9.6 nM (antagonist)	CC(C)(C)NCc1ccc2c(c1)OCC[C@H]2NC(=O)C[C@@H](NS(=O)(=O)c1ccc(Cl)c(Cl)c1)c1ccc(F)cc1	
367 nM (antagonist)	2000 nM (antagonist)	CC(C)(C)NCc1ccc2c(c1)OCC[C@H]2NC(=O)C[C@@H](NS(=O)(=O)c1ccccc1C(F)(F)F)c1ccccc1	
8.3 nM (antagonist)	45.9 nM (antagonist)	CC(C)NCc1ccc2c(c1)OCC[C@H]2NC(=O)C[C@@H](NS(=O)(=O)c1ccc2ccccc2c1)c1ccccc1	
5.5 nM (antagonist)	19.7 nM (antagonist)	O=C(C[C@@H](NS(=O)(=O)c1cccc(C(F)(F)F)c1)c1ccc(F)cc1)N[C@@H]1CCOc2cc(CN3CCCC3)ccc21	IC50 (B1 bradykinin receptor [3]): 450 nM (antagonist); bioavailability [4]: 41%; Vd [5]: 13.7 L/kg; clearance [6]: 51.3 mL/min/kg; half-life [7]: 3.8 h; Ki (B1 bradykinin receptor [8]): 151 nM (antagonist); microsomal CLint [9]: 158 µL/min/mg; microsomal CLint [10]: 355 µL/min/mg
77.6 nM (antagonist)	330 nM (antagonist)	CC(C)(C)NCc1ccc2c(c1)OCC[C@H]2NC(=O)C[C@@H](NS(=O)(=O)c1ccc(C(F)(F)F)cc1)c1ccccc1	
4.8 nM (antagonist)	9.9 nM (antagonist)	CC(C)(C)NCc1ccc2c(c1)OCC[C@H]2NC(=O)C[C@@H](NS(=O)(=O)c1cccc(C(F)(F)F)c1)c1ccc(F)cc1	
27.7 nM (antagonist)	113 nM (antagonist)	CC(C)(C)NCc1ccc2c(c1)OCC[C@H]2NC(=O)C[C@@H](NS(=O)(=O)c1cccc(Cl)c1)c1ccccc1	
21.8 nM (antagonist)	69.9 nM (antagonist)	O=C(C[C@@H](NS(=O)(=O)c1ccc2ccccc2c1)c1ccccc1)N[C@@H]1CCOc2cc(CNC3CCCCC3)ccc21	
84.8 nM (antagonist)	167 nM (antagonist)	CN(C)Cc1ccc2c(c1)OCC[C@H]2NC(=O)C[C@@H](NS(=O)(=O)c1ccc2ccccc2c1)c1ccccc1	
7.6 nM (antagonist)	24.3 nM (antagonist)	CC(C)(C)NCc1ccc2c(c1)OCC[C@H]2NC(=O)C[C@@H](NS(=O)(=O)c1ccc(Cl)c(Cl)c1)c1ccccc1	
10 nM (antagonist)	46.2 nM (antagonist)	O=C(C[C@@H](NS(=O)(=O)c1cccc(C(F)(F)F)c1)c1ccc(F)cc1)N[C@@H]1CCOc2cc(CNC3CCC3)ccc21	
4.7 nM (antagonist)	20.1 nM (antagonist)	CC(C)NCc1ccc2c(c1)OCC[C@H]2NC(=O)C[C@@H](NS(=O)(=O)c1cccc(C(F)(F)F)c1)c1ccc(F)cc1	
132 nM (antagonist)	580 nM (antagonist)	CC(C)(C)NCc1ccc2c(c1)OCC[C@H]2NC(=O)C[C@@H](NS(=O)(=O)c1ccc(Cl)cc1)c1ccccc1	
5 nM (antagonist)	10.5 nM (antagonist)	CC(C)CNCc1ccc2c(c1)OCC[C@H]2NC(=O)C[C@@H](NS(=O)(=O)c1ccc2ccccc2c1)c1ccccc1	

Ki (B1 bradykinin receptor [1])	IC50 (B1 bradykinin receptor [2])	Structure (SMILES)	further results
393 nM (antagonist)	2030 nM (antagonist)	CC(C)(C)NCc1ccc2c(c1)OCC[C@H]2NC(=O)C[C@@H](NS(=O)(=O)c1ccccc1Cl)c1ccccc1	
24.8 nM (antagonist)	60.9 nM (antagonist)	CC(C)(C)NCc1ccc2c(c1)OCC[C@H]2NC(=O)C[C@@H](NS(=O)(=O)c1ccc(C(C)(C)C)cc1)c1ccccc1	
13.4 nM (antagonist)	96.3 nM (antagonist)	C[C@@H]1CCC[C@H](C)N1Cc1ccc2c(c1)OCC[C@H]2NC(=O)C[C@@H](NS(=O)(=O)c1ccc2ccccc2c1)c1ccccc1	
40.6 nM (antagonist)	207 nM (antagonist)	Cc1c(Cl)cccc1S(=O)(=O)N[C@H](CC(=O)N[C@@H]1CCOc2cc(CNC(C)(C)C)ccc21)c1ccccc1	
> 50000 nM	> 4000 nM	O=C(C[C@@H](NS(=O)(=O)c1ccc2ccccc2c1)c1ccccc1)N[C@@H]1CCOc2cc(CO)ccc21	
3.7 nM (antagonist)	10.9 nM (antagonist)	O=C(C[C@@H](NS(=O)(=O)c1ccc2ccccc2c1)c1ccccc1)N[C@@H]1CCOc2cc(CN3CCOCC3)ccc21	
138 nM (antagonist)	212 nM (antagonist)	CNCc1ccc2c(c1)OCC[C@H]2NC(=O)C[C@@H](NS(=O)(=O)c1ccc2ccccc2c1)c1ccccc1	
5.7 nM (antagonist)	14.8 nM (antagonist)	O=C(C[C@@H](NS(=O)(=O)c1ccc2ccccc2c1)c1ccccc1)N[C@@H]1CCOc2cc(CN3CCCC3)ccc21	
25.2 nM (antagonist)	203 nM (antagonist)	CC(C)(C)NCc1ccc2c(c1)OCC[C@H]2NC(=O)C[C@@H](NS(=O)(=O)c1ccc(F)c(Cl)c1)c1ccccc1	
5.4 nM (antagonist)	17 nM (antagonist)	CC(C)(C)NCc1ccc2c(c1)OCC[C@H]2NC(=O)C[C@@H](NS(=O)(=O)c1ccc2ccccc2c1)c1ccccc1	
127 nM (antagonist)	255 nM (antagonist)	CC(C)(C)NCc1ccc2c(c1)OCC[C@H]2NC(=O)C[C@@H](NS(=O)(=O)c1ccc(Cl)cc1Cl)c1ccccc1	
14 nM (antagonist)	17.4 nM (antagonist)	COCCNCc1ccc2c(c1)OCC[C@H]2NC(=O)C[C@@H](NS(=O)(=O)c1cccc(C(F)(F)F)c1)c1ccc(F)cc1	IC50 (B1 bradykinin receptor [3]): 1680 nM (antagonist); bioavailability [4]: 49%; Vd [5]: 8.09 L/kg; clearance [6]: 39.4 mL/min/kg; half-life [7]: 3.4 h; Ki (B1 bradykinin receptor [8]): 208 nM (antagonist); microsomal CLint [9]: 265 µL/min/mg; microsomal CLint [10]: 310 µL/min/mg
6.7 nM (antagonist)	9.4 nM (antagonist)	COCCNCc1ccc2c(c1)OCC[C@H]2NC(=O)C[C@@H](NS(=O)(=O)c1ccc(Cl)c(Cl)c1)c1ccc(F)cc1	
5.9 nM (antagonist)	14.8 nM (antagonist)	CC(C)CNCc1ccc2c(c1)OCC[C@H]2NC(=O)C[C@@H](NS(=O)(=O)c1cccc(C(F)(F)F)c1)c1ccc(F)cc1	
308 nM (antagonist)	352 nM (antagonist)	NCc1ccc2c(c1)OCC[C@H]2NC(=O)C[C@@H](NS(=O)(=O)c1ccc2ccccc2c1)c1ccccc1	
8.9 nM (antagonist)	60.2 nM (antagonist)	CCNCc1ccc2c(c1)OCC[C@H]2NC(=O)C[C@@H](NS(=O)(=O)c1ccc2ccccc2c1)c1ccccc1	
